From the array DNA melting data of Ke et al. (doi:10.1101/2024.01.08.574731) come the findings set out here.

Data set [1] in a line: folding enthalpy; higher = less favourable; fluorescence melt of hairpins on a sequencing array, two-state fit. Particulars: sodium 0.088 M. In a few lines:
(§1)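 To match UV melts, fitted temperatures were raised by 9.35 °C. These fits were bootstrapped two-state models that gave melting temperature and folding enthalpy, combined by inverse variance over four replicates. The input was normalised Cy3 fluorescence of library hairpins with annealed Cy3 and quencher oligos on a sequenced MiSeq flow cell, imaged in 50 mM Na-HEPES pH 8.0, 25 mM NaCl in 2.5 °C steps up to 60 °C.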

Data set [2] is described as follows: melting temperature; fluorescence melt of hairpins on a sequencing array, two-state fit, raised by 9.35 °C to match UV melts. Particulars: sodium 0.088 M. The essentials: as §1

GATCCACCAGTGGATC ((((((....)))))): the folding enthalpy in data set [1] is -50.8 kcal/mol. In addition, the Tm in data set [2] amounted to 56.1 °C.

As for GCATCAGGAAACCGATGC (((((.(....).))))), the folding enthalpy in data set [1] is -33.4 kcal/mol. Further, the Tm in data set [2] amounted to 50 °C.

Regarding GACGTGGGAAACCACGCC (.(((((....))))).), the folding enthalpy in data set [1] was -14 kcal/mol. The Tm in data set [2] is 48.6 °C.

In the case of GTGGATGGAAACATCTGC (..((((....))))..), the folding enthalpy in data set [1] was -23 kcal/mol. Further, the Tm in data set [2] came out at 37.6 °C.

As for GAAGGTGGAAACATCTTC ((((.((....)).)))), the folding enthalpy in data set [1] is -30.8 kcal/mol. The Tm in data set [2] was 41.6 °C.

On to GATCATGTACATGATC ((((((....)))))), for which the folding enthalpy in data set [1] was -40.7 kcal/mol. For the same sequence, the Tm in data set [2] is 56.5 °C.

Turning to GCTGTGCCGAAAGGCAGC (((..(((....)))))), the folding enthalpy in data set [1] was -10.3 kcal/mol. Further, in data set [2], the Tm worked out at 48.7 °C.

As for GATAGCGAAAGCTAATC ((((((....))).))), the folding enthalpy in data set [1] is -12.8 kcal/mol. In data set [2], the Tm was 40.7 °C.

Consider GATCCAACAATGGATC ((((((....)))))), for which the folding enthalpy in data set [1] was -32.7 kcal/mol. The Tm in data set [2] came to 47.1 °C.

Consider GCCTAGGGAAACCTGGGC (((.(((....))).))), for which the folding enthalpy in data set [1] is -38.3 kcal/mol. The Tm in data set [2] turned out to be 55.1 °C.

With GCTACGCGAAAGCGCGGC ((..(((....)))..)), the folding enthalpy in data set [1] was -16.1 kcal/mol. The Tm in data set [2] is 51 °C.

On to CTCGGGAAACCGAG (((((....))))), for which the folding enthalpy in data set [1] is -23.9 kcal/mol. The Tm in data set [2] stood at 56.1 °C.

GCATCGCGAAAGCACTGC (((..((....))..))): the folding enthalpy in data set [1] is -14.7 kcal/mol. Besides, in data set [2], the Tm stood at 38.5 °C.

With GCCGTGCGAAAGCAGAGC ((..(((....)))..)), in data set [1], the folding enthalpy was -13.5 kcal/mol. For the same sequence, the Tm in data set [2] came out at 51.9 °C.

Turning to GATCTTAGGAAAGATC ((((((....)))))), in data set [1], the folding enthalpy is -26.5 kcal/mol. In addition, the Tm in data set [2] is 38.6 °C.

As to GGGTGCGAAAGCAAGCCC ((((((....)))..))), in data set [1], the folding enthalpy is -23.1 kcal/mol. The Tm in data set [2] turned out to be 53.8 °C.

Consider GCGGGGCGAAAGCACTGC ((.(.((....)).).)), for which the folding enthalpy in data set [1] is -24.7 kcal/mol. Besides, in data set [2], the Tm was determined as 65.5 °C.

Take CGCACGGAAACGTATGCG ((((((....)))..))): the folding enthalpy in data set [1] was -35.9 kcal/mol. In addition, in data set [2], the Tm was 46.7 °C.

Turning to GATCAGTGAACTGATC ((((((....)))))), the folding enthalpy in data set [1] is -36.2 kcal/mol. Also, the Tm in data set [2] came out at 52.6 °C.

Take GATCCTTCAAGGATC ((((((...)))))): in data set [1], the folding enthalpy is -36.9 kcal/mol. Moreover, the Tm in data set [2] was determined as 54.7 °C.

In the case of GACTGTGGAAACATGGTC (((..((....))..))), the folding enthalpy in data set [1] was -28.7 kcal/mol. Also, the Tm in data set [2] turned out to be 37.9 °C.

Consider GATCATGCGATGATC ((((((...)))))), for which, in data set [1], the folding enthalpy is -31.9 kcal/mol. Further, in data set [2], the Tm came out at 46.9 °C.

In the case of GTAGTGCGAAAGCAATAC (((.(((....))).))), in data set [1], the folding enthalpy was -28 kcal/mol. Also, the Tm in data set [2] is 53.9 °C.

In the case of CGAGCGGAAACGCTTTCG ((((((....)))..))), the folding enthalpy in data set [1] is -11.8 kcal/mol. For the same sequence, in data set [2], the Tm turned out to be 30.4 °C.

Take GCGTGCGAAAGCAGTCGC ((((((....)))..))): the folding enthalpy in data set [1] is -20.1 kcal/mol. In data set [2], the Tm came to 53 °C.

Consider GATCGCCGAAAGGCATC (((.(((....)))))), for which, in data set [1], the folding enthalpy is -9.53 kcal/mol. In data set [2], the Tm was determined as 37.6 °C.

With GGCCCTTCGAAAGAAGCC (((..(((....)))))), the folding enthalpy in data set [1] was -12.6 kcal/mol. Besides, in data set [2], the Tm amounted to 27.3 °C.

As for GATCAGTTGTCTGATC ((((((....)))))), the folding enthalpy in data set [1] was -39.2 kcal/mol. For the same sequence, the Tm in data set [2] stood at 50.5 °C.

As to GGATTGGGAAACTAGTCC (((.(.(....).).))), the folding enthalpy in data set [1] was -23.6 kcal/mol. The Tm in data set [2] worked out at 27.3 °C.

In the case of GATCATAAATATGATC ((((((....)))))), the folding enthalpy in data set [1] is -41.4 kcal/mol. The Tm in data set [2] worked out at 45.2 °C.

As to GATCCGAATCGGATC ((((((...)))))), in data set [1], the folding enthalpy is -36 kcal/mol. Besides, the Tm in data set [2] was 55 °C.

With GCGGTACCCCGC ((((....)))), the folding enthalpy in data set [1] was -21.6 kcal/mol. Moreover, in data set [2], the Tm came out at 54.5 °C.

For the sequence GATCGTCTCACGATC ((((((...)))))), the folding enthalpy in data set [1] is -40.6 kcal/mol. Further, the Tm in data set [2] was 57.4 °C.

With GATTAGGGAAACTTAATC (((((.(....).))))), the folding enthalpy in data set [1] was -17.3 kcal/mol. For the same sequence, the Tm in data set [2] stood at 29.1 °C.

Turning to GATCCGAATCCGGATC ((((((....)))))), the folding enthalpy in data set [1] was -38.5 kcal/mol. Besides, in data set [2], the Tm was found to be 55.8 °C.

Take GGGGCTACGAAAGTACCC (((..(((....)))))): the folding enthalpy in data set [1] was -22.1 kcal/mol. Besides, in data set [2], the Tm was 48 °C.

As for GTGCTTCGAAAGAACCAC (((.(((....))).))), in data set [1], the folding enthalpy was -27.8 kcal/mol. The Tm in data set [2] is 34.8 °C.

On to GATCGGGCCGCCGATC ((((((....)))))), for which, in data set [1], the folding enthalpy is -37.2 kcal/mol. In addition, in data set [2], the Tm came out at 59.1 °C.

In the case of GGCACTCGAAAGAGAGCC (((.(((....))).))), the folding enthalpy in data set [1] is -46.2 kcal/mol. For the same sequence, the Tm in data set [2] is 59 °C.

Consider GCTGTGCGAAAGCAAAGC (((.(((....))).))), for which the folding enthalpy in data set [1] is -42.2 kcal/mol. For the same sequence, in data set [2], the Tm was 55.7 °C.

Consider GCATAGCGAAAGCTCCGC ((..(((....)))..)), for which the folding enthalpy in data set [1] was -8.77 kcal/mol. Also, the Tm in data set [2] was 32.6 °C.

As to GCGTAGCGAAAGCAAGGC ((.(.((....)).).)), in data set [1], the folding enthalpy is -7.5 kcal/mol. Also, in data set [2], the Tm came out at 35.5 °C.

Turning to GATCGTATTAACGATC ((((((....)))))), the folding enthalpy in data set [1] was -37.1 kcal/mol. Besides, the Tm in data set [2] was 55.9 °C.

Regarding CGCAAACGGAAACGTGCG (((..(((....)))))), in data set [1], the folding enthalpy was -36.2 kcal/mol. The Tm in data set [2] was found to be 50.9 °C.

Take GATCCGACGTCGGATC ((((((....)))))): the folding enthalpy in data set [1] is -52 kcal/mol. In data set [2], the Tm was determined as 59.9 °C.

Take GATCCAGACATGGATC ((((((....)))))): in data set [1], the folding enthalpy is -39.9 kcal/mol. Further, the Tm in data set [2] was 58 °C.

For GCCGTGCGAAAGCAATGC ((..(((....)))..)), in data set [1], the folding enthalpy is -11.2 kcal/mol. For the same sequence, in data set [2], the Tm stood at 39.2 °C.

As for GAAGTGCGAAAGCAATTC (((.(((....))).))), the folding enthalpy in data set [1] is -28.2 kcal/mol. The Tm in data set [2] is 52.8 °C.

GCACCGGGAAACCGGTAC (.(((((....))))).): the folding enthalpy in data set [1] is -14.8 kcal/mol. For the same sequence, in data set [2], the Tm is 41 °C.

With GATTGTGGAAACACAGTC ((.((((....)))).)), the folding enthalpy in data set [1] was -26.4 kcal/mol. Also, the Tm in data set [2] stood at 42.6 °C.

As for GATCCAAAATTGGATC ((((((....)))))), the folding enthalpy in data set [1] is -35.8 kcal/mol. Moreover, the Tm in data set [2] stood at 48.1 °C.

As to GCGGTATCCGC ((((...)))), in data set [1], the folding enthalpy was -24 kcal/mol. Besides, the Tm in data set [2] stood at 54.9 °C.

Turning to GATCTTGGTGAAGATC ((((((....)))))), the folding enthalpy in data set [1] was -27.2 kcal/mol. Moreover, in data set [2], the Tm was determined as 45.4 °C.

For GACGGCGGAAACGCCATC ((.((((....)))).)), in data set [1], the folding enthalpy is -13.2 kcal/mol. Moreover, the Tm in data set [2] turned out to be 41.1 °C.

With GATCTTTTGAAAGATC ((((((....)))))), the folding enthalpy in data set [1] was -28.3 kcal/mol. In addition, the Tm in data set [2] was determined as 44.7 °C.

Turning to GATCTCCTCAGAGATC ((((((....)))))), the folding enthalpy in data set [1] was -37.7 kcal/mol. Besides, in data set [2], the Tm stood at 55.9 °C.
